Data from article PMC3117328 (Chemistry & biology, 2009).

How the values were obtained:
[1] = target: EF-G GTPase (70S ribosomes) (Escherichia coli, UniProt P0A7J7); assay: EF-G GTPase Pi release assay with MDCC-labeled PBP; assay type: biochemical
[2] = target: IF2 (70S initiation complex formation) (Escherichia coli, UniProt P0A7J7); assay: IF2^Cy3 fluorescence change assay; assay type: biochemical; conditions: ThS, NoS at 1.5 µM (Figure 2A); precursors in dose response screen
[3] = test system: Escherichia coli in vitro coupled transcription-translation (GFP synthesis); assay: In vitro coupled transcription-translation; assay type: biochemical; conditions: 5 µM ThS, 5 µM NoS, 25 µM GE2270T (Figure 4)
Method in brief: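 E. coli lysate-based coupled transcription-translation system expressing GFP, ribosomes ~2 µM, run with or without test compound. After reaction, samples are moved to microtiter plates. GFP fluorescence is imaged on a laser scanner with blue-laser excitation and quantified from the images, with inhibition taken against the no-antibiotic reaction.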

[4] = target: EF-G GTPase (E. coli 70S ribosomes) (Escherichia coli, UniProt P0A7J7); assay type: biochemical; conditions: compound 1 µM; 30 nM 70S ribosomes, 20 µM GTP, 60 nM protein
[5] = background statement, no reference given; cited from earlier work

Chain of IF2 (70S initiation complex formation) (P0A7J7 2-142, one chain of several): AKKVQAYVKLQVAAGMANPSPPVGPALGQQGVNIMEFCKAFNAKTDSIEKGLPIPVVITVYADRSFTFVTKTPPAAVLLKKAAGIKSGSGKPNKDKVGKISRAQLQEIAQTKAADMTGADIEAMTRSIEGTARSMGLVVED
Chain of EF-G GTPase (70S ribosomes) (P0A7J7 2-142): as the sequence (P0A7J7 2-142, one chain of several) above
Chain of EF-G GTPase (E. coli 70S ribosomes) (P0A7J7 2-142): as the sequence (P0A7J7 2-142, one chain of several) above

**Q.** Which results are given for `C=C(NC(=O)c1csc(-c2nc3c(cc2O)-c2nc(cs2)C(=O)N[C@@H]([C@@H](C)O)C(=O)N/C(=C\C)c2nc(cs2)C(=O)N[C@H]2C[C@H](O)C(=O)OCc4cccc5[nH]c(c(C)c45)C(=O)SC[C@H](NC(=O)c4csc2n4)c2nc-3cs2)n1)C(N)=O` [NoS, nosiheptide]?
**A.** EC50 [1]: 0.04 µM; inhibition of the IF2^Cy3 fluorescence increase on 70SIC formation (in words) [2]: inhibited; inhibition of GFP synthesis in the in vitro TT assay [3]: potent inhibitors

**Q.** With GE2270T as the molecule, how does the “inhibition of GFP synthesis in the in vitro TT assay” value [3] read?
**A.** potent inhibitors

**Q.** For `C/C=C(\NC(=O)c1csc(-c2csc(-c3ccc4c(n3)-c3csc(n3)[C@H]([C@@H](C)O)NC(=O)c3csc(n3)[C@H](C(C)C)NC(=O)c3csc(n3)/C(=C/C)NC(=O)[C@H]([C@@H](C)O)NC(=O)c3csc-4n3)n2)n1)C(=O)NC[C@@H](C)O` [MiC, micrococcin], which EC50 [1] is on record?
**A.** 0.11 µM

**Q.** With `C=C(NC(=O)C(=C)NC(=O)c1csc(C2=N[C@@H]3c4csc(n4)[C@H]4NC(=O)c5csc(n5)[C@H]([C@](C)(O)[C@@H](C)O)NC(=O)[C@H]5CSC(=N5)/C(=C/C)NC(=O)[C@H]([C@@H](C)O)NC(=O)c5csc(n5)[C@]3(CC2)NC(=O)[C@H](C)NC(=O)C(=C)NC(=O)[C@H](C)NC(=O)[C@H]([C@@H](C)CC)N[C@@H]2C=Cc3c([C@H](C)O)cc(nc3[C@H]2O)C(=O)O[C@@H]4C)n1)C(N)=O` [ThS, thiostrepton] as the molecule, how does the “inhibition of the IF2^Cy3 fluorescence increase on 70SIC formation (in words)” value [2] read?
**A.** inhibited

**Q.** And the “inhibition of EF-G GTPase activity (Malachite Green)” value [4]?
**A.** almost completely abolished

**Q.** And the “inhibition of GFP synthesis in the in vitro TT assay” value [3]?
**A.** potent inhibitors

**Q.** What about the bioavailability [5] of the same molecule?
**A.** poor
